# Experimental data: ChEMBL document CHEMBL4406821, “Novel dual inhibitors targeting CDK4 and VEGFR2 synergistically suppressed cancer progression and angiogenesis” (Eur J Med Chem, 2019)
# Calls of active or inactive are those of the source. No cut-off for these calls is given here.
# Assays:
# [1] = test system: T47D; assay: Antiproliferative activity against human T47D cells assessed as reduction in cell viability at 20 to 40 nM incubated for 48 hrs by EdU staining based laser scanning confocal microscopy; format: functional
# Procedure, shortened: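 Cells, 5×10^4, were seeded in 24-well plates and treated for 48 h. They were then labeled using an EdU Apollo 488 imaging kit with Hoechst 33342 nuclear stain and imaged by laser scanning confocal microscopy. Percent EdU-positive cells = EdU-positive/Hoechst-stained × 100%.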
# [2] = Toxicity in NOD/SCID BALB/c mouse xenografted with human SiHa cells assessed as reduction in body weight at 20 to 40 mg/kg, po administered for 21 days; format: organism-based; details: in vivo, 504 h
# [3] = Clearance in Sprague-Dawley rat at 10 mg/kg, iv by HPLC-MS analysis; format: ADME, organism-based; details: in vivo
# Procedure, shortened: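 Rats fitted with jugular vein catheters for serial blood sampling. Compound dissolved in saline with 5% (v/v) DMSO and given as a single 10 mg/kg dose iv or po after an overnight fast, n = 5 per group. Plasma isolated at once and measured by HPLC with tandem MS detection. Parameters derived by noncompartmental fitting.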
# [4] = target: 5'-AMP-activated protein kinase catalytic subunit alpha-1 (Homo sapiens) (UniProt Q13131); assay: Inhibition of recombinant full length human AMPKalpha1 at 1 uM using AMARAASAAALAR as substrate incubated for 40 mins in presence of [gamma-33P]-ATP by scintillation counting method relative to control
# Procedure, shortened: (§1)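 Kinase panel profiling at 1 μM performed by Eurofins KinaseProfiler; percent inhibition reported as mean of two independent experiments.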
# [5] = target: NUAK family SNF1-like kinase 1 (Homo sapiens) (UniProt O60285); assay: Inhibition of recombinant human ARK5 (2 to end residues) at 1 uM using KKKVSRSGLYRSP as substrate incubated for 40 mins in presence of [gamma-33P]-ATP by scintillation counting method relative to control; procedure, shortened: as §1
# [6] = target: Serine/threonine-protein kinase BRSK1 (Homo sapiens) (UniProt Q8TDC3); assay: Inhibition of recombinant human BRSK1 (2 to end residues) at 1 uM using KKKVSRSGLYRSP as substrate incubated for 40 mins in presence of [gamma-33P]-ATP by scintillation counting method relative to control; procedure, shortened: as §1
# [7] = test system: Serine/threonine-protein kinase Chk2 (Homo sapiens), O96017 [I157T]; assay: Inhibition of recombinant human CHK2 I157T mutant (5 to end residues) at 1 uM using KKKVSRSGLYRSP as substrate incubated for 40 mins in presence of [gamma-33P]-ATP by scintillation counting method relative to control; procedure, shortened: as §1
# [8] = test system: Mast/stem cell growth factor receptor Kit (Homo sapiens), P10721 [V654A]; assay: Inhibition of recombinant human c-KIT V654A mutant (544 to end residues) at 1 uM using GGMEDIYFEFMGG as substrate incubated for 40 mins in presence of [gamma-33P]-ATP by scintillation counting method relative to control
# Procedure, shortened: (§2)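 Tested at a single 1 uM in an outsourced commercial kinase-profiling panel, read as percent inhibition. Each value is the mean of two independent experiments.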
# [9] = test system: Hepatocyte growth factor receptor (Homo sapiens), P08581 [D1246N]; assay: Inhibition of recombinant human Met D1246N mutant (974 to end residues) at 1 uM using KKKGQEEEYVFIE as substrate incubated for 40 mins in presence of [gamma-33P]-ATP by scintillation counting method relative to control
# [10] = target: cGMP-dependent protein kinase 1 (Homo sapiens) (UniProt Q13976); assay: Inhibition of recombinant human full length PKG1alpha at 1 uM using RRRLSFAEPG as substrate incubated for 40 mins in presence of [gamma-33P]-ATP by scintillation counting method relative to control
# [11] = target: RAC-alpha serine/threonine-protein kinase (Homo sapiens) (UniProt P31749); assay: Inhibition of recombinant human PKBalpha at 1 uM using as CKRREILSRRPSYRK substrate incubated for 60 mins in presence of [gamma-33P]-ATP by scintillation counting method relative to control
# [12] = target: Protein kinase C beta type (Homo sapiens) (UniProt P05771); assay: Inhibition of recombinant human PKCbeta2 (2 to end residues) at 1 uM using histone H1 as substrate incubated for 40 mins in presence of [gamma-33P]-ATP by scintillation counting method relative to control
# [13] = target: Tyrosine-protein kinase FRK (Homo sapiens) (UniProt P42685); assay: Inhibition of recombinant human PTK5 (218 to end residues) at 1 uM using GGEEEEYFELVKKKK as substrate incubated for 40 mins in presence of [gamma-33P]-ATP by scintillation counting method relative to control
# [14] = target: Serine/threonine-protein kinase 32A (Homo sapiens) (UniProt Q8WU08); assay: Inhibition of recombinant human full length STK32A at 1 uM using casein as substrate incubated for 40 mins in presence of [gamma-33P]-ATP by scintillation counting method relative to control
# Procedure, shortened: (§3)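 Single-point inhibition at 1 uM measured in a commercial kinase profiling panel (KinaseProfiler); each value is the mean of two independent experiments.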
# [15] = target: Transcription initiation factor TFIID subunit 1-like (Homo sapiens) (UniProt Q8IZX4); assay: Inhibition of recombinant human TAF1L (1428 to end residues) at 1 uM using RRRFRPASPLRGPPK as substrate incubated for 40 mins in presence of [gamma-33P]-ATP by scintillation counting method relative to control; procedure, shortened: as §2
# [16] = target: Serine/threonine-protein kinase ULK3 (Homo sapiens) (UniProt Q6PHR2); assay: Inhibition of recombinant human full length ULK3 at 1 uM using casein as substrate incubated for 40 mins in presence of [gamma-33P]-ATP by scintillation counting method relative to control
# [17] = target: Wee1-like protein kinase 2 (Homo sapiens) (UniProt P0C1S8); assay: Inhibition of recombinant human full length WEE1B at 1 uM using LSNLYHQGKFLQTFCGSPLYRRR as substrate incubated for 40 mins in presence of [gamma-33P]-ATP by scintillation counting method relative to control; procedure, shortened: as §3
# [18] = target: CDK6/cyclin D3 (Homo sapiens) (UniProt P30281+Q00534); assay: Inhibition of recombinant human full length CDK6/cyclinD3 at 1 uM using histone H1 as substrate incubated for 40 mins in presence of [gamma-33P]-ATP by scintillation counting method relative to control; format: protein-complex assay
# [19] = test system: T47D; assay: Induction of apoptosis in human T47D cells assessed as decrease in Bcl2 expression at 40 nM incubated for 48 hrs by Western blot analysis; format: functional, cell-based
# Procedure, shortened: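 Cancer cells were exposed to graded concentrations for 48 h, washed three times in PBS and lysed in RIPA buffer. Immunoblots were probed with anti-Rb, anti-phospho-Rb, anti-Ki67 and anti-Bcl-2, each at 1:1000. β-actin served as loading control.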
# Chain of Serine/threonine-protein kinase BRSK1 (Homo sapiens) (Q8TDC3 whole entry): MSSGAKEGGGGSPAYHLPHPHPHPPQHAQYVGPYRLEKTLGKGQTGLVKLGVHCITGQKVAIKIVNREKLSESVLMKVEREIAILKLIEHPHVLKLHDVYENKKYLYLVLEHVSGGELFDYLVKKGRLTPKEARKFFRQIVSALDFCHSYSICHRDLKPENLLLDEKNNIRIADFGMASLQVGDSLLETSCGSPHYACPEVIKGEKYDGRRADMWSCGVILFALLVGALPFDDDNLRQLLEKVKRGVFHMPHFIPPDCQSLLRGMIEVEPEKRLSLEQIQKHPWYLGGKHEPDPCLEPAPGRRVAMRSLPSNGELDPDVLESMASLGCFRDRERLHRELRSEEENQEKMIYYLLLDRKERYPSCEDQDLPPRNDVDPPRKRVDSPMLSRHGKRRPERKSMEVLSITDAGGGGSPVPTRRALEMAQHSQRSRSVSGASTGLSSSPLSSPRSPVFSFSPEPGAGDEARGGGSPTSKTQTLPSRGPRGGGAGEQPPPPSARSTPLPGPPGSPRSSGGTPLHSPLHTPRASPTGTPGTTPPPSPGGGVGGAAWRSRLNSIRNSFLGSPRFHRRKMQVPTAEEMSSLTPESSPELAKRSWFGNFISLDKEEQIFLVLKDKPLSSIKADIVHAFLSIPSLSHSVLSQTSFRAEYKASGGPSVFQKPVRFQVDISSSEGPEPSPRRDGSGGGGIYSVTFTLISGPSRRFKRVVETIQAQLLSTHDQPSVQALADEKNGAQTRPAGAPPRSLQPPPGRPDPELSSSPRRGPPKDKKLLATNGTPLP
# Chain of Serine/threonine-protein kinase 32A (Homo sapiens) (Q8WU08 whole entry): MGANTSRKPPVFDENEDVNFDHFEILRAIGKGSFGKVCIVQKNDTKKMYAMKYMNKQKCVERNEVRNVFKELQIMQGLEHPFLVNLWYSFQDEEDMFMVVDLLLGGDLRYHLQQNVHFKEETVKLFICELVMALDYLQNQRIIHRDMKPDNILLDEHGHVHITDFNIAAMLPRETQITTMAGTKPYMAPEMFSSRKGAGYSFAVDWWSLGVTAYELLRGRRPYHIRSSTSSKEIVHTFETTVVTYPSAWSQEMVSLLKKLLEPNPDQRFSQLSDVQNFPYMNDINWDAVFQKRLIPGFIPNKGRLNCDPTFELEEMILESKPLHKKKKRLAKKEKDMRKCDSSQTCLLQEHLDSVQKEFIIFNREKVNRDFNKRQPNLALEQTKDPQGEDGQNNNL
# Chain of Transcription initiation factor TFIID subunit 1-like (Homo sapiens) (Q8IZX4 whole entry): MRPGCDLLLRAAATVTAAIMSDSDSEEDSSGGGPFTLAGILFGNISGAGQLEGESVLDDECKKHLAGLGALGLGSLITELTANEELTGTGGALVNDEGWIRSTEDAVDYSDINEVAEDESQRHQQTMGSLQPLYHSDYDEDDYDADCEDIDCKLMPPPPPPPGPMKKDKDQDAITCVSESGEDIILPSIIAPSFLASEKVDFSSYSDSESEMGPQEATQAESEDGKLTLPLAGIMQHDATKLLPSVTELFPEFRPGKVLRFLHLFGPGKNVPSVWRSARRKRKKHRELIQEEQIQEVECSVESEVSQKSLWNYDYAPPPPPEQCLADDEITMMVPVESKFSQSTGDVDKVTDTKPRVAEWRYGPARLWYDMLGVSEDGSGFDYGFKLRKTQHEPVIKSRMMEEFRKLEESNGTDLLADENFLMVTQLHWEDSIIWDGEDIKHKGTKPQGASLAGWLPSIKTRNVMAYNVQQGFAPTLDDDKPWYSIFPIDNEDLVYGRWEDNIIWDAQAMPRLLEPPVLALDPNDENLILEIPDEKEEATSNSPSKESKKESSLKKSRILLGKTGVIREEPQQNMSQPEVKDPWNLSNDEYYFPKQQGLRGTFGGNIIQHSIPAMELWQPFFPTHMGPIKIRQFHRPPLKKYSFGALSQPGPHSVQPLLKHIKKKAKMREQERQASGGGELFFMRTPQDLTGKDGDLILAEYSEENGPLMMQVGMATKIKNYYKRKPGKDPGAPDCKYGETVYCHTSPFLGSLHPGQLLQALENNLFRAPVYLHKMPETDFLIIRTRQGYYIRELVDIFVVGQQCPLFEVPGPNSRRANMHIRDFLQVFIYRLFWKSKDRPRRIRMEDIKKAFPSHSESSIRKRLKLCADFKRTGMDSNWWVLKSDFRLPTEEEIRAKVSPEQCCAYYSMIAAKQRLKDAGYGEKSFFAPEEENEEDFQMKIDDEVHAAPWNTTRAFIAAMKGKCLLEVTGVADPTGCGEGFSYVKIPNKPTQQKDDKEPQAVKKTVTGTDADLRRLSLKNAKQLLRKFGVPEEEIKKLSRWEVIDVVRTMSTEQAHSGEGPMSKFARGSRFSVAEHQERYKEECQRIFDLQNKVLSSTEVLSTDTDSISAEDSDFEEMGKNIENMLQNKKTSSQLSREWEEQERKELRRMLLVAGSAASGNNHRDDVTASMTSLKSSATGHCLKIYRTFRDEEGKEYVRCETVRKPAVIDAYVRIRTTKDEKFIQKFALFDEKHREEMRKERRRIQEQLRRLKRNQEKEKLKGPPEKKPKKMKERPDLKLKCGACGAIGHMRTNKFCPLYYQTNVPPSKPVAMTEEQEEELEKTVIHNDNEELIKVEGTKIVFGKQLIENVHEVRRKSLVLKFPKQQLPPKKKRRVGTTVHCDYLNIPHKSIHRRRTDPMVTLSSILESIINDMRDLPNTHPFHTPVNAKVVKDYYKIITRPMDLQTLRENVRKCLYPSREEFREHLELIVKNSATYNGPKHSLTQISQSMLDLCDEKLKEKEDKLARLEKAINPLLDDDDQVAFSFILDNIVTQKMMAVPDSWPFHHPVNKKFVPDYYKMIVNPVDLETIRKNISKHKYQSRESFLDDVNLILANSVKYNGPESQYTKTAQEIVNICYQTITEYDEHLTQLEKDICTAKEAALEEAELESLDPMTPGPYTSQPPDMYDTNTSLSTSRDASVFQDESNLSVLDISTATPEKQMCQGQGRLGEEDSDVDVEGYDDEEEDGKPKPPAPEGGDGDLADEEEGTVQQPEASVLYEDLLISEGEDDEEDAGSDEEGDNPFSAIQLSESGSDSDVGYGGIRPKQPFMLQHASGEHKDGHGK
# Chain of Serine/threonine-protein kinase ULK3 (Homo sapiens) (Q6PHR2 whole entry): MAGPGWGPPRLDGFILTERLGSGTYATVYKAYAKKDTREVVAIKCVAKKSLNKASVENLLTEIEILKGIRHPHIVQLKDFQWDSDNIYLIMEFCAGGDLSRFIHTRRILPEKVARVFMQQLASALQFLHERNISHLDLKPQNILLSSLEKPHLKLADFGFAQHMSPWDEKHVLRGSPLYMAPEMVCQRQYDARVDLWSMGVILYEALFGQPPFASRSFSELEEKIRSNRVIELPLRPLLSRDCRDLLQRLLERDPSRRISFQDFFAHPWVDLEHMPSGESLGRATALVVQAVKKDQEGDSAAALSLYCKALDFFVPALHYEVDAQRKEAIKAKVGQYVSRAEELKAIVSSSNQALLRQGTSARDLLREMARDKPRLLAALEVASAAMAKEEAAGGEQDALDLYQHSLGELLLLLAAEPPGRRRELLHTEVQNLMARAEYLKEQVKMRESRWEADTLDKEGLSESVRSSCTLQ
# Chain of NUAK family SNF1-like kinase 1 (Homo sapiens) (O60285 whole entry): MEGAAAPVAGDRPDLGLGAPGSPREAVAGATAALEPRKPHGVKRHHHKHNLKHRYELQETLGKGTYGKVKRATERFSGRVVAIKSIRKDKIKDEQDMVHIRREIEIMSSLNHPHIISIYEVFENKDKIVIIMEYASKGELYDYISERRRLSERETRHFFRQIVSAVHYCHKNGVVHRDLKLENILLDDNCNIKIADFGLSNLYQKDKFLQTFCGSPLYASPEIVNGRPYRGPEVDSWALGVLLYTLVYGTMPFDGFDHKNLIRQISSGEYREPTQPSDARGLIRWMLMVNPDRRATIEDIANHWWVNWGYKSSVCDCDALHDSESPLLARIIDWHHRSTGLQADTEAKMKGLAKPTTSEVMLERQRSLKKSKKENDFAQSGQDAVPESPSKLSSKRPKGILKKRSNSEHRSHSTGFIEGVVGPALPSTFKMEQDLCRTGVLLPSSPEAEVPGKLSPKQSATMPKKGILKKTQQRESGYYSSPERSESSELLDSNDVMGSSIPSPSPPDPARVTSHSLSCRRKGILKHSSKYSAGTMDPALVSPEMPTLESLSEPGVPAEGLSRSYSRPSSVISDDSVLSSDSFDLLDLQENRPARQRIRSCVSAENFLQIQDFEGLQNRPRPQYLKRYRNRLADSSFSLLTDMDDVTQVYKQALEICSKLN
# Chain of Tyrosine-protein kinase FRK (Homo sapiens) (P42685 whole entry): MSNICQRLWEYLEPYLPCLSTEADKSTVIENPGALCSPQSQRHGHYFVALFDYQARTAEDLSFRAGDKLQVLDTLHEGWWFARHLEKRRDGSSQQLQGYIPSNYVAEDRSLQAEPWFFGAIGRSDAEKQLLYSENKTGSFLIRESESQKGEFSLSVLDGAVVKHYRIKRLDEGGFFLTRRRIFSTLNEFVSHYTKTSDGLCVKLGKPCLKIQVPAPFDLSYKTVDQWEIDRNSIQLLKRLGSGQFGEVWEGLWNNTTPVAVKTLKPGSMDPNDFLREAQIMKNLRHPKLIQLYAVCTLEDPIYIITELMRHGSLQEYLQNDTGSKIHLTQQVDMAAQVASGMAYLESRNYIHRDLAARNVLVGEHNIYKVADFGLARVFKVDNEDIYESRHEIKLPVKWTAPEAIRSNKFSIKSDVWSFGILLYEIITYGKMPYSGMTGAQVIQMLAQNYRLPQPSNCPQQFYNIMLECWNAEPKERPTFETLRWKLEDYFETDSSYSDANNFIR
Compound,inhibition [1],Activity [2],clearance [3] [mL/min/kg],inhibition [4] [%],inhibition [5] [%],inhibition [6] [%],inhibition [7] [%],inhibition [8] [%],inhibition [9] [%],inhibition [10] [%],inhibition [11] [%],inhibition [12] [%],inhibition [13] [%],inhibition [14] [%],inhibition [15] [%],inhibition [16] [%],inhibition [17] [%],inhibition [18] [%],Activity [19]
Cc1ccc(NC(=O)C2(C(=O)Nc3ccc(Nc4ncc(F)c(-c5cc(F)c6nc(C)n(C(C)C)c6c5)n4)cc3)CC2)cc1,Active,Toxic,16.7,40,69,14,24,45,51,51,36,47,10,0,0,37,0,94,–
COc1cc2nccc(Oc3ccc(NC(=O)C4(C(=O)Nc5ccc(F)cc5)CC4)cc3)c2cc1OC [CABOZANTINIB],–,–,–,–,–,–,–,–,–,–,–,–,–,–,–,–,–,–,Active
